Results on 2 molecules are retold here after article PMC5435566 (Nature chemical biology, 2017).

In one data set the target is T1, human LMPTP-A (Homo sapiens, UniProt P24666).
T1 sequence (P24666 1-158): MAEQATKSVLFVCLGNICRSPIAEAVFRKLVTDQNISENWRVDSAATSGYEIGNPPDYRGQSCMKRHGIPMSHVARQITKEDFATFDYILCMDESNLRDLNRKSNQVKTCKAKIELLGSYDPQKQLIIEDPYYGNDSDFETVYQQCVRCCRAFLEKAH
Kind of data set: Isothermal titration calorimetry. It is filed as binding. In outline: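 ITC was run at 23°C: 2 μl injections of 0.5 mM test compound into 50 μM human LMPTP-A, with or without 200 μM sodium orthovanadate to form the cysteine adduct. Tris runs used 10 mM Tris pH 7.5, 75 mM NaCl, 0.5 mM β-mercaptoethanol, 5% DMSO; parallel runs used phosphate buffer. Kd, ΔH and −TΔS were derived from the titrations.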
(Isothermal titration calorimetry measures the heat released or taken up as one component is titrated into another.)

The next data set in a line: Solubility. Format: physicochemical.
For data set [1], the system named is human LMPTP-A mutants (Y49, Y131, Y132). Kind of data set: Inhibition of LMPTP-A mutants, OMFP substrate. It is filed as biochemical. The settings on record: 0.4 mM OMFP, versus wild-type LMPTP-A. The gist of the method:
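Wild-type and mutant human LMPTP-A were assayed with 0.4 mM OMFP in 50 mM Bis-Tris pH 6.0, 1 mM DTT, 0.01% Triton X-100 at 37°C across test-compound concentrations. OMFP hydrolysis was monitored continuously by fluorescence (ex 485/em 525 nm) and reported as % activity, from 3 independent experiments.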

Data set [2] has as its system insulin receptor (IR) tyrosine phosphorylation in HepG2 hepatocytes. Kind of data set: IR phosphorylation in HepG2 cells. It is filed as cell-based, human. Conditions: 10 μM compound overnight, 10 nM insulin 5 min. In outline:
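HepG2 cells were grown in MEM with 10% FBS and pen/strep and confirmed mycoplasma-free. Cells were treated overnight with 10 μM test compound or DMSO in 0.1% FBS medium, then stimulated with 10 nM bovine insulin for 5 min at 37°C. Read-outs were anti-IRβ immunoprecipitation with pY1162/Y1163 Western blot (2 experiments) and pIRβ Y1150/Y1151 sandwich ELISA (5 experiments).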

A word on the Kd: it is a measure of binding affinity in units of concentration. Lower therefore signals a tighter complex.

In the case of `N#Cc1ccccc1-c1cc(NCCCN2CCCCC2)c2ccccc2n1` [Compd. 18], on human LMPTP-A (Tris buffer, no vanadate), the Kd amounted to 8 ± 2 µM and the “−TΔS” value is -6.4 ± 0.3 kcal/mol. Moreover, on human LMPTP-A (phosphate buffer), binding was put at a Kd of 10 ± 2 µM and the “−TΔS” value is -5.6 ± 0.3 kcal/mol. Moreover, the solubility result in the data set “Solubility” was “highly soluble”. In addition, in data set [1], the “inhibition of LMPTP-A mutated at Y49 and Y132” value is listed as “substantially reduced”; the “inhibition of LMPTP-A mutated at Y131 alone or in combination with Y49 and Y132” value was “completely abolished”.

Consider `c1ccc(-c2cc(SCCCN3CCCCC3)c3ccccc3n2)cc1` [Compd. 28], for which the “HepG2 IR phosphorylation after insulin stimulation” value in data set [2] is on record as “had no effect”.
